# Only some compounds are listed: those with a hit (about 3.5% of all), similar ones and a draw of the others.
# MEKK2wt PB1 HTS – raises or lowers MEK5 binding to wildtype human MEKK2 PB1 domain; binding response (% of control), % at 10 µM; AID 1531; Q9Y2U5; hit rate 1.1% among 290,000; bead flow cytometry, Alexa488-MEK5 binding to MEKK2 WT; actives lie on both sides; in the data active = binding response below about 67% or above about 130%
# ABCG2 inh – blocks JC-1 efflux by human ABCG2 transporter; Q9UNQ0; IgMXP3 cells, flow cytometry; inhibition, % at 6.6 µM; hit rate 0.1% among 190,000;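 active = inhibition above 80%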;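 note: 0% = DMSO and 100% = nicardipine control wells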
#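 test system = two drug-resistant human cell lines, ABCG2 and ABCB1 | amount = 3 million cells/mL final, two lines in 1:1 ratio | reagent = JC-1 transporter substrate | doses = one concentration, 6.6 µM final | incubation = 10 min at 25 °C | signal = flow cytometric JC-1 green MFI at 530 nm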
# ABCB1 inh – blocks JC-1 efflux by human ABCB1 transporter; CCRF-Adr cells, flow cytometry; inhibition, % at 6.6 µM; P08183; hit rate 0.067% among 190,000; AID 1326; in the data active = inhibition above about 40%;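 note: 0% = vehicle and 100% = reference inhibitor; higher value means more JC-1 retained so stronger ABCB1 efflux block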
# WT yeast gro inh – growth inhibition of WT yeast, mitochondrial fusion screen. inhibition, % at 10 µM. hit rate 2.1% among 190,000. AID 1362. mitochondrial fusion phenotypic screen, WT strain; in the data active = inhibition above about 58%; tested in S. cerevisiae
# MEKK3 PB1 HTS – modulators (inhibitors or enhancers) of MEK5 binding to human MEKK3 PB1 domain | Q99759 | bead-based flow cytometry, Alexa488-MEK5 binding to MEKK3; actives lie on both sides; 0 = blocked by unlabeled MEK5, 100 = vehicle | binding response (% of control), % at 10 µM | hit rate 1.4% among 290,000 | AID 1529;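 active = binding response more than 3 SD above or below the average of its plate-row segment, actives on both sides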;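 note: Alexa488 bead fluorescence after subtracting the streptavidin-only scavenger bead signal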
# MEKK2mut PB1 HTS – signal of MEK5 binding to mutant human MEKK2 PB1 domain; bead flow cytometry, Alexa488-MEK5 binding to MEKK2 mutant; percent response, % at 10 µM; hit rate 0.35% among 290,000; in the data active = percent response above about 24%, passing the limit was not always enough
# MEKK2wt confirm – raises or lowers MEK5 binding to wildtype human MEKK2, retest | shares compounds with MEKK3 PB1 HTS | bead flow cytometry, Alexa488-MEK5 binding to MEKK2 WT; actives lie on both sides | binding response (% of control), % at 10 µM | hit rate 2.4% among 5,900; in the data active = binding response below about 16% or above about 210%; inactive = in between
# MEKK2mut confirm – signal of MEK5 binding to mutant human MEKK2, retest; shares compounds with MEKK3 PB1 HTS; bead flow cytometry, Alexa488-MEK5 binding to MEKK2 mutant; percent response, % at 10 µM; hit rate 2% among 5,900; in the data active = percent response mostly above about 71%, no sharp cut-off; inactive = mostly below about 38%;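 note: higher means compound restores mutant binding toward wildtype level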
# MEKK3 confirm – MEKK3-MEK5 PB1 inhibition, single concentration confirmation | AID 1894 | shares compounds with MEKK3 PB1 HTS | hit rate 1.8% among 5,900 | bead flow cytometry, Alexa488-MEK5 binding to MEKK3; stronger effect = lower value | binding response (% of control), % at 10 µM;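 active = binding response below 72% of control, or above a set upper limit, though filed actives all read lower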;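 note: 100% = DMSO only wells and 0% = binding blocked by excess unlabeled MEK5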
# Starred values were filed as active, the others as inactive; . = not tested or not shown; [ ] = another dose, or the depositor's remark.
SMILES,MEKK2wt PB1 HTS,ABCG2 inh,ABCB1 inh,WT yeast gro inh,MEKK3 PB1 HTS,MEKK2mut PB1 HTS,MEKK2wt confirm,MEKK2mut confirm,MEKK3 confirm
Cc1ccc(C)c(NC(=O)CC2Oc3ccccc3NC2=O)c1 (stereo not drawn),104.0,.,.,.,105.0,7.0,.,.,.
COc1cc2c3nnc(-c4ccccc4)c-3cn(Cc3ccccc3F)c2cc1OC,153.0*,0.9,0.2,14.0,96.0,26.0,132.0,13.0,99.0
COc1ccc(C(C(=O)OC(C)CN(C)C)c2ccccc2)cc1 (stereo not drawn),116.0,0.9,0.3,2.8,107.0,25.0*,54.0,-36.0,45.0*
CCOc1cc(/C=N/NC(=S)Nc2ccccc2C(F)(F)F)ccc1OCC(=O)N1CCOCC1,88.0,-17.6,-6.0,-1.1,89.0,-4.0,.,.,.
O=C(COC(=O)c1ccccc1C(=O)c1ccccc1)NCCc1ccc(Cl)cc1Cl,96.0,31.6,5.7,43.6,130.0*,-2.0,102.0,-3.0,101.0
CCn1c(N2CCN(C(=S)NCCc3ccccc3)CC2)nc2ccccc21,93.0,2.2,0.8,-4.9,96.0,-3.0,.,.,.
CCOC(=O)CNc1nc(Cl)nc(NC(C)(C)C)n1,119.0,-0.3,0.3,-1.3,130.0*,2.0,102.0,0.0,96.0
CNS(=O)(=O)c1cn(CC(=O)NCc2ccc(N(C)C)cc2)cc1S(=O)(=O)NC,108.0,.,.,.,107.0,10.0,.,.,.
O=C(CSc1nc2ccccc2s1)Nc1cc(S(=O)(=O)N2CCOCC2)ccc1Cl,107.0,3.7,0.9,26.8,129.0*,1.0,99.0,-1.0,105.0
COc1ccc2c(c1)CCc1cn3nc(C)cc3nc1-2,104.0,12.9,0.6,11.8,8.0*[inhibitor],-90.0,96.0,-1.0,100.0
NC(=O)c1c(NC(=O)c2ccccc2)sc2c1CCC2,100.0,.,.,.,106.0,3.0,.,.,.
Cc1ccccc1CSc1nnc(C)c(=O)n1N,89.0,-3.9,-0.5,14.9,86.0,-4.0,.,.,.
COc1ccc(C(=O)Nc2ccccc2C(=O)Nc2ccccc2C(=O)O)cc1,96.0,.,.,.,102.0,3.0,.,.,.
Cc1ccc(Nc2nc(=O)c3cccnc3s2)c(Br)c1,102.0,.,.,.,101.0,5.0,.,.,.
COc1ccccc1NC(=O)CN1CCN(CC(=O)Nc2ccc3c(c2)OCCO3)CC1,112.0,31.9,1.0,5.3,106.0,24.0*,112.0,15.0,104.0
O=C1N=c2ccccc2=C1c1[nH]c(=S)[nH]c1O,106.0,1.0,0.3,0.0,66.0*[inhibitor],2.0,110.0,9.0,103.0
COc1ccc(/C=N/Nc2cc(C)nc3ccc(OC)cc23)c(OC)c1,389.0*,.,.,.,114.0,180.0*,282.0*,141.0*,118.0
c1ccc(-c2noc(CN3CCN(c4ccccc4)CC3)n2)cc1,100.0,0.3,0.2,8.3,100.0,2.0,.,.,.
O=C(/C=C/c1ccc(Cl)cc1)Nc1ccc(CN2CCOCC2)cc1,140.0*,12.2,2.2,26.8,106.0,31.0,111.0,3.0,102.0
Cc1cc(C)nc(NC(=O)c2ccc([N+](=O)[O-])o2)n1,104.0,9.4,3.2,0.0,128.0*,2.0,97.0,-10.0,99.0
CC(=O)N1N=C(c2cccs2)CC1c1ccc(Br)cc1 (stereo not drawn),91.0,.,.,.,94.0,-5.0,.,.,.
COc1ccc(NC(=O)C2C(=O)NC3(C)CC2c2ccccc2O3)cc1 (stereo not drawn),96.0,7.4,1.8,-8.6,88.0,-8.0,.,.,.
Cc1cc(NC(=O)c2ccccc2Cl)no1,59.0,6.5,0.8,12.5,35.0*[inhibitor],-30.0,106.0,-1.0,99.0
O=C(COC(=O)CCN1C(=O)/C(=C\C=C\c2ccccc2)SC1=S)Nc1cc(F)ccc1F,58.0*[inhibitor],-3.4,-1.6,10.0,92.0,-34.0,68.0,-18.0,94.0
COc1ccc2oc(=O)cc(CN3CCN(Cc4ccc(OC)c(OC)c4OC)CC3)c2c1,118.0,.,.,.,109.0,14.0,.,.,.
SMILES,MEKK2wt PB1 HTS,ABCG2 inh,ABCB1 inh,WT yeast gro inh,MEKK3 PB1 HTS,MEKK2mut PB1 HTS,MEKK2wt confirm,MEKK2mut confirm,MEKK3 confirm
CCc1cccc(C)c1NC(=S)NCc1ccc2c(c1)cc(C)n2C,72.0*[inhibitor],1.2,-0.1,21.6,84.0,-3.0,104.0,5.0,105.0
COc1cccc(N/C(SCc2ccccc2C)=C(/C#N)C(=O)NCc2cccs2)c1,97.0,-7.9,-0.9,10.0,130.0*,-1.0,83.0,-21.0,84.0
COc1ccc(C(=O)NC(=S)Nc2cc3oc4ccccc4c3cc2OC)cc1,91.0,-9.6,-1.7,3.4,95.0,-2.0,.,.,.
COc1cc(NC(=O)C2CCN(S(=O)(=O)c3cccnc3)CC2)cc(OC)c1OC,114.0,1.7,0.5,-6.4,115.0,25.0*,104.0,10.0,108.0
CCc1ccc(Nc2n[n+](-c3ccccc3)c(-c3ccc(OC)c(Br)c3)s2)cc1,207.0*,.,.,.,109.0,41.0*,206.0,73.0*,113.0
COc1cc(CN2CCC(n3nccc3NC(=O)c3ccc4c(c3)OCO4)CC2)ccc1O,111.0,.,.,.,101.0,5.0,.,.,.
N/C(=N\OC(=O)c1ccco1)c1cccc(Br)c1,102.0,1.4,0.0,26.3,105.0,7.0,.,.,.
CC1(C)CCc2c([nH]c3ccccc3c2=O)O1,96.0,2.5,0.1,7.0,110.0,1.0,.,.,.
CCOC(=O)c1ccc(NC(=S)NCCCN2CCOCC2)cc1,101.0,3.9,0.6,0.4,95.0,-7.0,.,.,.
CCOc1ccccc1N1CCN(C(=S)NCc2ccco2)CC1,92.0,2.9,0.4,-6.1,64.0*[inhibitor],-1.0,107.0,5.0,107.0
O=C(Cc1c[nH]c2ccccc12)N1CCc2ccccc21,1.0*[inhibitor],3.8,0.6,-3.0,2.0*[inhibitor],-42.0,100.0,-3.0,105.0
O=C(O)/C=C/c1coc2ccc(F)cc2c1=O,99.0,-1.2,-0.9,1.0,72.0*[inhibitor],0.0,106.0,12.0,106.0
Cc1nn(C)cc1/C=C(/C#N)C(N)=O,109.0,13.7,0.0,4.9,149.0*,1.0,100.0,-6.0,99.0
CN1CCN(C(=O)C23CCC(C)(C(=O)C2Br)C3(C)C)CC1 (stereo not drawn),122.0,.,.,.,135.0*,30.0,98.0,-3.0,100.0

# Compound activity deposited in PubChem by several laboratories.
